The test system of data set [1] is Measles morbillivirus. The experiment in a line: Antiviral activity against Measles virus Alaska infected african green monkey Vero cells expressing human SLAM assessed as decrease in virus-induced cytopathic effect. The class given is functional, organism-based.
Data set [2] in a line: Solubility of the compound at pH 7.4 by nephelometric analysis. The class given is physicochemical. The conditions noted are these: buffer. The method in brief: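 Aqueous solubility was measured by nephelometry in buffer at pH 7.4.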
A further data set relates to Vero. Description: Cytotoxicity against african green monkey Vero cells after 24 hrs by MTT assay. The class given is cell-based. The conditions noted are these: chlorocebus sabaeus.
A further data set concerns Caco-2. Description: Efflux ratio of permeability in human Caco2 cells. It counts as ADME, cell-based. Summed up:
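Caco-2 bidirectional permeability assay, with efflux ratio calculated from the two transport directions.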

A short description of data set [3]: Metabolic stability of the compound in human liver S9 fractions assessed as compound remaining after 1 hr. It counts as ADME, subcellular, S9 fraction. The conditions noted are these: read-out: Stability. Summed up:
(§1)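 Compound incubated one hour in liver S9 fraction, with the percentage of parent compound remaining as the readout.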

Data set [4] deals with Measles morbillivirus. The experiment in a line: Inhibition of Measles virus RdRp expressed in baby hamster BSR-T7/5 cells by firefly luciferase mini replicon assay. It counts as cell-based. The method in brief: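 BSR-T7/5 cells were transfected with plasmids encoding MeV L, N and P plus a firefly luciferase minigenome reporter, then incubated with a range of inhibitor concentrations or vehicle. Luciferase activity in cell lysates was read 36 h post-transfection relative to vehicle, and dose-response curves were built; three experiments.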

Data set [5] is described as follows: Metabolic stability of the compound in mouse liver S9 fractions assessed as compound remaining after 1 hr. It counts as ADME, subcellular, S9 fraction. The conditions noted are these: read-out: Stability. The method in brief: as §1
Data set [6] has as its system Measles morbillivirus. The experiment in a line: Antiviral activity against Measles virus Alaska infected african green monkey Vero cells expressing human SLAM assessed as decrease in viral titer at EC50 of cytopathic inhibition. The class given is functional, organism-based.
Data set [7] has as its system Rattus norvegicus. The experiment in a line: Oral bioavailability in Sprague-Dawley rat at 10 mg/kg. It counts as ADME, organism-based. The note with it: in vivo. Summed up:
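Rats were dosed 2 mg/kg i.v. and 10 mg/kg p.o., and oral bioavailability F was derived by comparing the two routes.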

The nature of data set [8]: Tmax in Sprague-Dawley rat at 10 mg/kg, po. The class given is ADME, organism-based. The arrangement: dose 10 mg/kg, route oral. The note with it: in vivo. Summed up:
(§2)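 Oral gavage at 10 and 50 mg/kg to Sprague-Dawley rats, given as a suspension in PEG200/0.5% methylcellulose (10/90), n = 4 per group. Plasma concentration was followed over time, and PK parameters were estimated by non-compartmental analysis.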

Data set [9] is described as follows: Tmax in Sprague-Dawley rat at 50 mg/kg, po. It counts as ADME, organism-based. The arrangement: dose 50 mg/kg, route oral. The note with it: in vivo. Summed up:
as §2

Data set [10] can be described thus: Cmax in Sprague-Dawley rat at 10 mg/kg, po. It counts as ADME, organism-based. The arrangement: dose 10 mg/kg, route oral. The note with it: in vivo. Summed up: as §2
Data set [11] is described as follows: Cmax in Sprague-Dawley rat at 50 mg/kg, po. The class given is ADME, organism-based. The arrangement: dose 50 mg/kg, route oral. The note with it: in vivo. Summed up: as §2
Data set [12] can be described thus: Half life in Sprague-Dawley rat at 10 mg/kg, po. The note with it: in vivo. It counts as ADME, organism-based. The arrangement: dose 10 mg/kg, route oral. Summed up:
as §2

The nature of data set [13]: Half life in Sprague-Dawley rat at 50 mg/kg, po. The class given is ADME, organism-based. The arrangement: dose 50 mg/kg, route oral. The note with it: in vivo. Summed up: as §2
A short description of data set [14]: AUC (0 to t) in Sprague-Dawley rat at 10 mg/kg, po. The note with it: plasma. It counts as ADME, organism-based. The arrangement: dose 10 mg/kg, route oral. The method in brief: as §2
The nature of data set [15]: AUC (0 to t) in Sprague-Dawley rat at 50 mg/kg, po. The arrangement: dose 50 mg/kg, route oral. The class given is ADME, organism-based. The conditions noted are these: plasma. Summed up:
as §2

Data set [16] in a line: AUC (0 to infinity) in Sprague-Dawley rat at 10 mg/kg, po. The class given is ADME, organism-based. The arrangement: time infinity, dose 10 mg/kg, route oral. The conditions noted are these: plasma. The method in brief: as §2
The nature of data set [17]: AUC (0 to infinity) in Sprague-Dawley rat at 50 mg/kg, po. The class given is ADME, organism-based. The arrangement: time infinity, dose 50 mg/kg, route oral. The conditions noted are these: plasma. Summed up:
as §2

The test system of data set [18] is Rattus norvegicus. Description: Ratio of Cmax for ERDRP-00519 to Cmax for AS-136a in Sprague-Dawley rat at 10 to 50 mg/kg. It counts as ADME, organism-based. The arrangement: dose 10-50 mg/kg. The note with it: in vivo.
In data set [19] the test system is Rattus norvegicus. The experiment in a line: Ratio of AUC for ERDRP-00519 to AUC for AS-136a in Sprague-Dawley rat at 10 to 50 mg/kg. It counts as ADME, organism-based. The arrangement: dose 10-50 mg/kg. The note with it: in vivo.

SMILES strings stand for the structures. pEC50: −log10 of the molar value. ≈ marks a conversion by molar mass, not a printed value.

In the case of `Cn1nc(C(F)(F)F)cc1C(=O)Nc1ccc(S(=O)(=O)N2CCCCC2)cc1`, in the data set on Measles morbillivirus [1], the pEC50 was 5.70. Further, the solubility (kinetic) in data set [2] was below 15 µg/mL. In the data set with Vero, the CC50 was above 75 µM. The Ratio with Caco-2 is 1.1. In addition, the figures for the remaining at 1 h in data set [3] and in data set [5] were 69% and 79%, respectively. In addition, the inhibition entry with Measles morbillivirus [4] is “Dose-dependent effect”.
`Cn1nc(C(F)(F)F)cc1C(=O)Nc1ccc(S(=O)(=O)N2CCCCC2/C=C/CO)cc1` (configuration not stated): in the data set on Measles morbillivirus [1], the negative logarithm of the EC50 (pEC50) is 5.43.
In the case of `Cn1nc(C(F)(F)F)cc1C(=O)Nc1ccc(S(=O)(=O)c2ccccc2)cc1`, the values for the pEC50 with Measles morbillivirus [1] and in the data set on Measles morbillivirus [6] were 5.55 and 7.05, respectively. In [2], this compound registered a solubility (kinetic) of 22 µg/mL (≈ 53.7 µM). Moreover, in the data set on Vero, the CC50 is above 75 µM.
For the compound `Cn1nc(C(F)(F)F)cc1C(=O)Nc1ccc(S(=O)(=O)N2CCCCC2CN)cc1` (configuration not stated), the pEC50 in the data set on Measles morbillivirus [1] was 4.26.
For `Cn1nc(C(F)(F)F)cc1C(=O)Nc1ccc(S(=O)(=O)N2CCCCC2CO)cc1` (configuration not stated), in the data set with Measles morbillivirus [1], the pEC50 is 5.55. Besides, the solubility (kinetic) in [2] turned out to be 61 µg/mL (≈ 137 µM). Also, the CC50 with Vero was above 75 µM.
For the compound `COCOCC1CCN(S(=O)(=O)c2ccc(NC(=O)c3cc(C(F)(F)F)nn3C)cc2)CC1`, the pEC50 with Measles morbillivirus [1] is 4.80.
The same measure, in the same setting: then `CCOC(=O)COCC1CCCCN1S(=O)(=O)c1ccc(NC(=O)c2cc(C(F)(F)F)nn2C)cc1` (configuration not stated), with 4.60; and `CCOC(=O)/C=C/C1CCCCN1S(=O)(=O)c1ccc(NC(=O)c2cc(C(F)(F)F)nn2C)cc1` (configuration not stated), with 5.17.
Regarding `Cn1nc(C(F)(F)F)cc1C(=O)Nc1ccc(S(=O)(=O)N2CCCCC2CCO)cc1` (configuration not stated), the pEC50 in the data set on Measles morbillivirus [1] was 5.57; in the data set on Measles morbillivirus [6], 7.00. In addition, in data set [2], the solubility (kinetic) amounted to 62 µg/mL (≈ 135 µM). The compound further had a CC50 in the data set on Vero above 75 µM.
Turning to `Cn1nc(C(F)(F)F)cc1C(=O)Nc1ccc(S(=O)(=O)c2ccccc2O)cc1`, in the data set with Measles morbillivirus [1], the pEC50 is 5.35. The kinetic solubility in data set [2] came out at 67 µg/mL (≈ 158 µM).
Turning to `CCOC(=O)CCC1CCCCN1S(=O)(=O)c1ccc(NC(=O)c2cc(C(F)(F)F)nn2C)cc1` (configuration not stated), the negative-log EC50 (pEC50) with Measles morbillivirus [1] is 5.17.
Same read-out and setting: then `Cn1nc(C(F)(F)F)cc1C(=O)Nc1ccc(S(=O)(=O)N2CCCCC2CCCO)cc1` (configuration not stated), with 5.57.
Same read-out and setting: then `COCOCC1CCCN(S(=O)(=O)c2ccc(NC(=O)c3cc(C(F)(F)F)nn3C)cc2)C1` (configuration not stated), with 5.42.
Still for that read-out and setting: then `Cn1nc(C(F)(F)F)cc1C(=O)Nc1ccc(S(=O)(=O)N2CCCC[C@@H]2CCO)cc1`, with 5.08.
`Cn1nc(C(F)(F)F)cc1C(=O)Nc1ccc(S(=O)(=O)N2CCCC[C@H]2CCN2CCOCC2)cc1`: the pEC50 was 5.60 in the data set with Measles morbillivirus [1] and 7.22 in the data set on Measles morbillivirus [6]. This compound gave a solubility (kinetic) in data set [2] of 60 µg/mL (≈ 113 µM). The compound also showed a 50% cytotoxic concentration (CC50) with Vero above 75 µM. Besides, the F with Rattus norvegicus [7] is 39%. Moreover, the Ratio in the data set on Caco-2 is 2.6; in the data set on Rattus norvegicus [18] it was 10; in the data set on Rattus norvegicus [19] it was 10. In addition, in [3], the remaining at 1 h was 24%. Besides, the Tmax in data set [8] amounted to 1.1 h; in data set [9], 1.5 h. The values for the Cmax in [10] and in [11] were 195 ng/mL and 823 ng/mL, respectively. Also, the half-life in [12] is 2.2 h; in data set [13] it was 6.5 h. Also, the AUC(0-t) in data set [14] turned out to be 683 ng·h/mL; in [15] it was 3520 ng·h/mL. Besides, the AUC(0-inf) in data set [16] came to 818 ng·h/mL; in data set [17] it was 7860 ng·h/mL. Besides, the inhibition result in the data set with Measles morbillivirus [4] is “Dose-dependent effect”.
Consider `Cn1nc(C(F)(F)F)cc1C(=O)Nc1ccc(S(=O)(=O)N2CCCC[C@H]2CCO)cc1`, for which, in the data set with Measles morbillivirus [1], the pEC50 is 5.51.
In the case of `Cn1nc(C(F)(F)F)cc1C(=O)Nc1ccc(S(=O)(=O)N2CCCCC2COCCO)cc1` (configuration not stated), the pEC50 in the data set on Measles morbillivirus [1] is 5.08.
Same read-out and setting: next, `Cn1nc(C(F)(F)F)cc1C(=O)Nc1ccc(S(=O)(=O)N2CCCCC2CN=[N+]=[N-])cc1` (configuration not stated): 5.82; `Cn1nc(C(F)(F)F)cc1C(=O)Nc1ccc(S(=O)(=O)N2CCCCC2CN2CCOCC2)cc1` (configuration not stated): 5.03; `CC(=O)Oc1ccccc1S(=O)(=O)c1ccc(NC(=O)c2cc(C(F)(F)F)nn2C)cc1`: 5.35.
Still for that read-out and setting: then `C=Cc1ccccc1S(=O)(=O)c1ccc(NC(=O)c2cc(C(F)(F)F)nn2C)cc1`, with below 4.30.
On to `COc1ccccc1S(=O)(=O)c1ccc(NC(=O)c2cc(C(F)(F)F)nn2C)cc1`, for which the pEC50 in the data set on Measles morbillivirus [1] is 5.51. In data set [2], this compound gave a solubility (kinetic) below 15 µg/mL. In addition, in the data set with Vero, the CC50 is above 75 µM.
On the same counts, the results for `Cn1nc(C(F)(F)F)cc1C(=O)Nc1ccc(S(=O)(=O)c2ccccc2CO)cc1` are 5.46, 46 µg/mL (≈ 105 µM) and above 75 µM.
For the compound `CC(=O)NCC1CCCCN1S(=O)(=O)c1ccc(NC(=O)c2cc(C(F)(F)F)nn2C)cc1` (configuration not stated), the pEC50 in the data set on Measles morbillivirus [1] is 4.85.
Same read-out and setting: then `CN(C)CC1CCCCN1S(=O)(=O)c1ccc(NC(=O)c2cc(C(F)(F)F)nn2C)cc1` (configuration not stated), with below 3.82; and `COCOCC1CCCCN1S(=O)(=O)c1ccc(NC(=O)c2cc(C(F)(F)F)nn2C)cc1` (configuration not stated), with 5.82.
Still for that read-out and setting: next, `Cn1nc(C(F)(F)F)cc1C(=O)Nc1ccc(S(=O)(=O)c2ccccc2CN2CCOCC2)cc1`: below 4.12.
As for `Cn1nc(C(F)(F)F)cc1C(=O)Nc1ccc(S(=O)(=O)N2CCCCC2CCN2CCOCC2)cc1` (configuration not stated), the pEC50 in the data set on Measles morbillivirus [1] is 5.34. The compound further showed a solubility (kinetic) in data set [2] of 55 µg/mL (≈ 104 µM).

The values above are taken from ChEMBL document CHEMBL2057114, “Non-nucleoside inhibitors of the measles virus RNA-dependent RNA polymerase: synthesis, structure-activity relationships, and pharmacokinetics” (J Med Chem, 2012).
